ABCG2 inh: ABCG2 efflux pump inhibitors, primary screen, multiplex with ABCB1, IgMXP3 cells, flow cytometry. Broad substrate specificity ATP-binding cassette transporter ABCG2 (Homo sapiens), Q9UNQ0. JC-1 efflux. inhibition, % at 6.6 µM. actives 0.1% (n = 190,000);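 active = inhibition above 80%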;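 note: 0% = DMSO and 100% = nicardipine control wells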
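Test system: ABCG2 IgMXP3 and barcoded ABCB1 CCRF-Adr cell mix; Schedule: cells with compound and JC-1, 10 min at 25 °C, rotating, no wash; Technique: flow cytometry of retained JC-1 fluorescence; Measure: % inhibition of efflux relative to nicardipine and DMSO; Controls: nicardipine high and DMSO low controls.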
Lmaj promast: Leishmania major promastigote growth inhibition, primary screen | Leishmania major promastigotes, resazurin fluorescence viability | inhibition, % at 10 µM | actives 9% (n = 200,000); in the data active = inhibition above about 50%;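 note: promastigotes grown with compound for 44 hours at 28 °C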
ABCB1 inh: ABCB1 efflux pump inhibitors, primary screen, cell-based, multiplex, flow cytometry, ABCG2 counter-screen. CCRF-Adr cells, JC-1 efflux. ATP-dependent translocase ABCB1 (Homo sapiens), P08183. actives 0.067% (n = 190,000). inhibition, % at 6.6 µM; in the data active = inhibition above about 40%;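 note: 0% = vehicle and 100% = reference inhibitor; higher value means more JC-1 retained so stronger ABCB1 efflux block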
Target sequence (P08183 whole entry, looked up): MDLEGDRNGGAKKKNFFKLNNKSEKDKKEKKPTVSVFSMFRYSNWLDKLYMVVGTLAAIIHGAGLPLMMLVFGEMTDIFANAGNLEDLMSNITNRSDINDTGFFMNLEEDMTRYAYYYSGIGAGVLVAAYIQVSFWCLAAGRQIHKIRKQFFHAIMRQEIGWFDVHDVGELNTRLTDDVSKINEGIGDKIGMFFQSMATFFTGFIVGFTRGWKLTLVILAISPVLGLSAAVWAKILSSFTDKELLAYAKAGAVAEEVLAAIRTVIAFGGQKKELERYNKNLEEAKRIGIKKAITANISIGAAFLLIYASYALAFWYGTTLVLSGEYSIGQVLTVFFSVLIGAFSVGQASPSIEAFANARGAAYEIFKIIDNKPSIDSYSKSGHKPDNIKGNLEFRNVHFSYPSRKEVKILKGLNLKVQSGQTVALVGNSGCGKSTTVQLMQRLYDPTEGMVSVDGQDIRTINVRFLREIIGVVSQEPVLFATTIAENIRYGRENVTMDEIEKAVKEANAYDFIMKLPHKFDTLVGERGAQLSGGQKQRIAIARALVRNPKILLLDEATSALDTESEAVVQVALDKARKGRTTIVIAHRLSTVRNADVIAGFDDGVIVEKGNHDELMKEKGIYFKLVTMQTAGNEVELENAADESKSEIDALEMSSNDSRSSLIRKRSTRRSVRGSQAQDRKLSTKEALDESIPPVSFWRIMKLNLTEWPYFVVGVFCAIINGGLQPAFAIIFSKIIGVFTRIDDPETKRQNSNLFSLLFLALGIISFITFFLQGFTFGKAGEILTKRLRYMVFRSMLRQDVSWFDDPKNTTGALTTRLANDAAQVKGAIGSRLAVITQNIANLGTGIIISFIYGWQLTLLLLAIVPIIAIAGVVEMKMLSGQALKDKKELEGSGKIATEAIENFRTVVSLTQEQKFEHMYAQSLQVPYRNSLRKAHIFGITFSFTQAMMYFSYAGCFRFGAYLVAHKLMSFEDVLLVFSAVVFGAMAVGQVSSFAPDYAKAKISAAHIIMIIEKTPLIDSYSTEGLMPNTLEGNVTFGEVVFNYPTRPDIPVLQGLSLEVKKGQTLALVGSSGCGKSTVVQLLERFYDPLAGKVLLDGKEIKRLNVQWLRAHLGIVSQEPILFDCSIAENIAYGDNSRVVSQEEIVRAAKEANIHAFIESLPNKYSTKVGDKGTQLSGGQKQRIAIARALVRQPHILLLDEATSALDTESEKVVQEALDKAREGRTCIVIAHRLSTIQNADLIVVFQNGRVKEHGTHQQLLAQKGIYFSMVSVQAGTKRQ
WT yeast gro inh: growth inhibition of WT strain, primary screen, mitochondrial fusion inhibitor project, WT and mutant strains, chemical genetic. mitochondrial fusion phenotypic screen. inhibition, % at 10 µM. actives 2.1% (n = 190,000); in the data active = inhibition above about 58%; tested in S. cerevisiae
RAM inhibit: inhibitors of the yeast RAM network, primary screen, dse1pr::URA3 reporter, 5-FOA selection. S. cerevisiae dse1pr::URA3 reporter, 5-FOA growth OD615, 2 d; analog-sensitive cbk1-as2 kinase mutant strain. inhibition, % at 50 µM. actives 1.8% (n = 190,000). AID 868, 2007;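 active = inhibition above a set limit, 3 SD over mean compound inhibition, cut at about 8.4% in these data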;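 note: 0% = DMSO-only wells with no growth and 100% = 10 µM 1-NA-PP1 full growth; inhibition rescues growth on 5-FOA so higher OD means more RAM inhibition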
The depositor's hits bear a star. Shown are actives, neighbours in structure and some others; about 12% of the full set was active somewhere.

SMILES	ABCG2 inh	Lmaj promast	ABCB1 inh	WT yeast gro inh	RAM inhibit
CN(Cc1cn(-c2ccccc2)nc1-c1ccc2c(c1)OCO2)Cc1nccn1C	1	24	1	14	0
CC1Cc2ccccc2N1C(=O)CSc1nnc2n1C(C)(C)Cc1ccccc1-2 (centres undefined)	23	52*	7	2	2
CCCCSc1cnn(-c2ccccc2)c(=O)c1SCCCC	3	79*	0	64*	2
c1ccc(-c2csc3ncnc(NCCN4CCOCC4)c23)cc1	4	0	-1	1	3
Cc1nn(-c2ccccc2)c(C)c1/C=N/NC(=O)c1cc(-c2ccccc2)n[nH]1	-4	88*	0	8	4
On1c2c(c3c4nonc4ccc31)CCCC2	14	-7	-1	74*	-1
Cc1ccc2nc(-c3ccncc3)c(NC3CCCC3)n2c1	1	31	0	-3	1
C=CCN(CC=C)C(=O)c1cc(Cl)ccc1[N+](=O)[O-]	5	51*	1	3	-1
CCOC(=O)c1nnn(-c2nonc2N)c1CSc1nnc(N)s1	-1	-4	0	-7	1
Clc1ccc(Sc2ccc(/C=N/n3cnnc3)o2)cc1	2	66*	1	-10	1
O=P(OCC1CC1)(c1ccccc1)c1ccccc1	8	-1	1	-12	1
Cc1ccccc1OCC(=O)NCC(=O)N/N=C/c1cccc([N+](=O)[O-])c1	4	4	1	6	7
Cc1ccc(-c2nc(CSCC(=O)NCCCN3CCOCC3)c(C)o2)cc1	1	53*	0	-16	0
S=C(NCCCc1ccccc1)Nc1ccc(Cl)cc1	51	90*	0	72*	1
Cc1cccc(OC2CCN(Cc3c(C(=O)N4CCCC4)nc4ccccn34)CC2)c1	1	99*	2	8	2
COc1cccc(NC(C)C(=O)Nc2cc([N+](=O)[O-])ccc2Cl)c1 (centres undefined)	5	23	1	-3	2
O=C(Cn1c(C(=O)NCCCN2CCOCC2)cc2sccc21)c1ccccc1	3	81*	1	6	2
CCN1CCCC1CNC(=O)C(=O)Nc1ccccc1 (centres undefined)	4	-5	2	-6	1
O=C(NNc1cc(N2CCOCC2)nc(N2CCOCC2)n1)c1ccc(Cl)c(Cl)c1	9	18	1	1	1
COc1ccc(C(=O)NC(=S)NC(C)C)cc1Br	7	-2	0	41	1
CCOC(=O)CCSCC(=O)N1N=C(c2cccs2)CC1c1ccc(C)cc1 (centres undefined)	7	9	2	17	9.3*
CCC(C)(C)NC(=O)c1cc([N+](=O)[O-])ccc1N1CCOCC1	9	-3	2	19	3
Cc1cccc(NC(=O)c2cc(NC(=O)C3CCCCC3C(=O)O)ccc2N2CCCCC2)c1 (centres undefined)	9	-2	1	1	4
CCCCCCC1CCC(c2nc(-c3ccncc3)no2)CC1 (centres undefined)	0	-12	0	79*	0
CCOC(=O)N1CCC(N(CCN(C)C)C(=S)Nc2cc(Cl)ccc2C)CC1	1	-3	0	3	-1
SMILES	ABCG2 inh	Lmaj promast	ABCB1 inh	WT yeast gro inh	RAM inhibit
CCCOc1ccccc1NC(=O)Nc1ccccc1Cl	7	-4	0	3	7
CCCOC(=O)/C=C/c1c(C)[nH]c(=O)[nH]c1=O	6	1	0	7	0
COc1ccccc1C(=O)Nc1ccc2c(c1)nc1n2CCN(Cc2ccccc2)C1	3	21	3	17	1
O=C(NN=C1C2CC3CC(C2)CC1C3)c1ccncc1	4	-4	0	-2	1
CC(C)(C)c1cc(-c2nc(N)nc(N)n2)cc(C(C)(C)C)c1	2	44	0	13	4
CCCCNC(=O)C(c1ccc(-c2ccccc2)cc1)N(CCN1CCOCC1)C(=O)CCCCCN1C(=O)NC(c2ccc([N+](=O)[O-])cc2)C(C(=O)OCc2ccccc2)=C1C (centres undefined)	3	-3	2	5	3

Screening results from PubChem BioAssay.
